Laboratory results published in ChEMBL document CHEMBL2407047, “Molecular design, synthesis and biological evaluation of 1,4-dihydro-4-oxoquinoline ribonucleosides as TcGAPDH inhibitors with trypanocidal activity” (Bioorg Med Chem Lett, 2013).

Key:
[1] = target: T1, Glyceraldehyde-3-phosphate dehydrogenase, glycosomal (Trypanosoma cruzi, UniProt P22513); test: Competitive inhibition of Trypanosoma cruzi glycosomal GAPDH NAD+ binding site by ITC method; settings: read-out: Ki(app)
Summary of the method: (§1)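 Enzyme assays were run by isothermal titration calorimetry (ITC), probing the GAPDH NAD+ cosubstrate site and the active site. Affinity is reported as apparent Ki. Mode of inhibition was judged from how NAD+ and G3P KM and Vmax respond. Kinetic models were compared by second-order Akaike's information criterion.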

Saccharomyces cerevisiae = test: Cytotoxicity against Saccharomyces cerevisiae by FUN-1 fluorescence assay; type: organism-based; settings: in vivo
Summary of the method: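 Log-phase S. cerevisiae (CBMAI 0194) was grown in LB with 2% glucose and 10 mmol L⁻¹ acetate buffer, pH 5, at 37 °C. Cells were resuspended in NaHEPES pH 7.2 at 10⁷ cells mL⁻¹ and stained with FUN-1 (working solution 200 µmol L⁻¹) for 30 min, with or without compound, in 0.6% DMSO. Fluorescence (excitation 485 nm; emission 530/620 nm) was read every 10 min for 1 h at 37 °C. Viability was taken from the red/green ratio.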

[2] = target: T1, Glyceraldehyde-3-phosphate dehydrogenase, glycosomal; test: Non-competitive inhibition of Trypanosoma cruzi glycosomal GAPDH active site by ITC method; settings: read-out: Ki(app); summary of the method: as §1
[3] = Selectivity index, ratio of C57BL/6 mouse spleen cells to trypomastigotes forms of Trypanosoma cruzi Tulahuen infected in monkey LLC-MK2 cells; type: toxicity, cell-based; settings: read-out: Selectivity Index
Trypanosoma cruzi = test: Trypanocidal activity against trypomastigotes forms of Trypanosoma cruzi Tulahuen infected in monkey LLC-MK2 cells after 24 hrs by beta-galactosidase reporter assay; type: functional
[4] = Cytotoxicity against C57BL/6 mouse spleen cells after 24 hrs using propidium iodide by flow cytometry; type: cell-based
Summary of the method: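 Spleen cells were isolated from C57BL/6 mice by mechanical dissociation. They were incubated with compound at 5·10⁶ cells mL⁻¹ for 24 h at 37 °C under 5% CO2, then stained with 10 µg mL⁻¹ propidium iodide and analysed by flow cytometry. Two experiments were run in duplicate; mean plus standard deviation is reported.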

[5] = target: T1, Glyceraldehyde-3-phosphate dehydrogenase, glycosomal; test: Inhibition of Trypanosoma cruzi glycosomal GAPDH; summary of the method: as §1

T1 sequence (P22513 whole entry): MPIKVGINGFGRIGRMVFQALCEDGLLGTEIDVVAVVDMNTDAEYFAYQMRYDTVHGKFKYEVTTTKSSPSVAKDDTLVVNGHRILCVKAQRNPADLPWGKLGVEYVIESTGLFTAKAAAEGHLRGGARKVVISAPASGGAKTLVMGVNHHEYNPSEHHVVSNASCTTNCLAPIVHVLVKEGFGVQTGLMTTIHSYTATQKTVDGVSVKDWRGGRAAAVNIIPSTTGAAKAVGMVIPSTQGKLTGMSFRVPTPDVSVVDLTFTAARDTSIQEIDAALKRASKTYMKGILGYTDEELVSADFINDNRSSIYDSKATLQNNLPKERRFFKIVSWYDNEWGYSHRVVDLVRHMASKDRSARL

| Structure (SMILES) | Ki [1] [µM] | Ki [2] [µM] | selectivity ratio [3] | Activity (Trypanosoma cruzi) [µmol/L] | Activity [4] [µmol/L] | other results |
| --- | --- | --- | --- | --- | --- | --- |
| O=C(O)c1cn([C@@H]2O[C@H](CO)[C@@H](O)[C@H]2O)c2ccc(Cl)cc2c1=O | 32.3 |  |  |  |  |  |
| COc1ccc2c(=O)c(C(=O)O)cn([C@@H]3O[C@H](CO)[C@@H](O)[C@H]3O)c2c1 | 59.5 | 105 |  |  |  | Activity (Saccharomyces cerevisiae): Toxic |
| O=C(O)c1cn([C@@H]2O[C@H](CO)[C@@H](O)[C@H]2O)c2cc(Br)ccc2c1=O | 16 | 151 | > 27 | 18 | > 500 |  |
| Cc1ccc2c(c1)c(=O)c(C(=O)O)cn2[C@@H]1O[C@H](CO)[C@@H](O)[C@H]1O | 57.6 |  |  |  |  |  |
| O=C(O)c1cn([C@@H]2O[C@H](CO)[C@@H](O)[C@H]2O)c2ccc(Br)cc2c1=O | 29.5 |  |  |  |  | Activity (Saccharomyces cerevisiae): Toxic |
| COc1ccc2c(c1)c(=O)c(C(=O)O)cn2[C@@H]1O[C@H](CO)[C@@H](O)[C@H]1O | 18.7 | 305 | 1 | >500 | > 500 |  |
| O=C(Cn1ccnc1[N+](=O)[O-])NCc1ccccc1 [BENZNIDAZOLE] |  |  | > 26 | 19 | > 500 |  |
| CCOC(=O)c1cn([C@@H]2O[C@H](COC(=O)c3ccccc3)[C@@H](OC(=O)c3ccccc3)[C@H]2OC(=O)c2ccccc2)c2ccc(Cl)cc2c1=O |  |  |  |  |  | IC50 [5]: 40.7 µM |
| Cc1ccc2c(=O)c(C(=O)O)cn([C@@H]3O[C@H](CO)[C@@H](O)[C@H]3O)c2c1 | 17.1 |  |  |  |  |  |
